From ChEMBL document CHEMBL5724801, “EUbOPEN Chemogenomics Library - Multiplex” (2024)
Values joined by “and” are separate entries in the source; they are usually repeats but may differ in a detail not shown here. Identical values can stand only once.

System: HEK-293T
Experiment: Multiplex assay against HEK293T
Type: toxicity, cell-based
Details: human
Summary of the method: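 Hoechst33342, BioTracker Green Microtubule Cytoskeleton Dye, MitoTracker Red and Annexin V Alexa Fluor 680 were added to live cells at seeding, and imaging on a CQ1 microscope at 37°C and 5% CO2 followed compound addition. Gating by CellPathfinder machine learning separated cells into Hoechst high-intensity objects or normal cells, then normal cells into healthy, pyknosed or fragmented nuclei, then pyknosed cells into mitotic or apoptotic. Per cents of healthy-nucleus cells are reported for the tubulin, mitochondrial-mass and membrane-permeability phenotypes.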

[1] = 12 h, 1 µM, compound concentration 1 uM
[2] = 12 h, 10 µM, compound concentration 10 uM
[3] = 24 h, 1 µM, compound concentration 1 uM
[4] = 24 h, 10 µM, compound concentration 10 uM
[5] = 48 h, 1 µM, compound concentration 1 uM
[6] = 48 h, 10 µM, compound concentration 10 uM

Structure (SMILES): COc1cc2nc(N3CCN(C(=O)c4ccco4)CC3)nc(N)c2cc1OC.Cl [PRAZOSIN HYDROCHLORIDE]
- Population Apoptotic (%) [1]: 32% and 56%
- Population Fragmented Nuclei (%) [1]: 10% and 6%
- Population Healthy Nuclei (%) [1]: 77%
- Population Hoechst High Intensity Objects (%) [1]: 6%
- Population Membrane Permeable-Phenotype (%) [1]: 0%
- Population Mitochondria Different-Phenotype (%) [1]: 35% and 66%
- Population Mitotic Cells (%) [1]: 67% and 43%
- Population Normal (%) [1]: 93%
- Population Pyknosed Nuclei (%) [1]: 11% and 16%
- Population Tubulin-Different-Phenotype (%) [1]: 23% and 22%
- Total Cell Count [1]: 448 and 290
- Population Apoptotic (%) [2]: 38% and 55%
- Population Fragmented Nuclei (%) [2]: 9% and 5%
- Population Healthy Nuclei (%) [2]: 75% and 77%
- Population Hoechst High Intensity Objects (%) [2]: 10% and 9%
- Population Membrane Permeable-Phenotype (%) [2]: 0%
- Population Mitochondria Different-Phenotype (%) [2]: 62% and 61%
- Population Mitotic Cells (%) [2]: 61% and 44%
- Population Normal (%) [2]: 89% and 90%
- Population Pyknosed Nuclei (%) [2]: 14% and 16%
- Population Tubulin-Different-Phenotype (%) [2]: 45% and 25%
- Total Cell Count [2]: 348 and 404
- Population Apoptotic (%) [3]: 38% and 51%
- Population Fragmented Nuclei (%) [3]: 9%
- Population Healthy Nuclei (%) [3]: 82% and 80%
- Population Hoechst High Intensity Objects (%) [3]: 3% and 5%
- Population Membrane Permeable-Phenotype (%) [3]: 0%
- Population Mitochondria Different-Phenotype (%) [3]: 25% and 45%
- Population Mitotic Cells (%) [3]: 61% and 48%
- Population Normal (%) [3]: 96% and 94%
- Population Pyknosed Nuclei (%) [3]: 7% and 10%
- Population Tubulin-Different-Phenotype (%) [3]: 10% and 16%
- Total Cell Count [3]: 660 and 364
- Population Apoptotic (%) [4]: 50% and 54%
- Population Fragmented Nuclei (%) [4]: 12% and 11%
- Population Healthy Nuclei (%) [4]: 77% and 78%
- Population Hoechst High Intensity Objects (%) [4]: 5%
- Population Membrane Permeable-Phenotype (%) [4]: 0% and 1%
- Population Mitochondria Different-Phenotype (%) [4]: 40% and 42%
- Population Mitotic Cells (%) [4]: 50% and 45%
- Population Normal (%) [4]: 94%
- Population Pyknosed Nuclei (%) [4]: 9% and 10%
- Population Tubulin-Different-Phenotype (%) [4]: 32% and 20%
- Total Cell Count [4]: 463 and 534
- Population Apoptotic (%) [5]: 36% and 38%
- Population Fragmented Nuclei (%) [5]: 17% and 16%
- Population Healthy Nuclei (%) [5]: 76%
- Population Hoechst High Intensity Objects (%) [5]: 1% and 2%
- Population Membrane Permeable-Phenotype (%) [5]: 1% and 0%
- Population Mitochondria Different-Phenotype (%) [5]: 16% and 23%
- Population Mitotic Cells (%) [5]: 63% and 61%
- Population Normal (%) [5]: 98% and 97%
- Population Pyknosed Nuclei (%) [5]: 5% and 6%
- Population Tubulin-Different-Phenotype (%) [5]: 8% and 9%
- Total Cell Count [5]: 1114 and 636
- Population Apoptotic (%) [6]: 33% and 23%
- Population Fragmented Nuclei (%) [6]: 17% and 14%
- Population Healthy Nuclei (%) [6]: 75% and 78%
- Population Hoechst High Intensity Objects (%) [6]: 4%
- Population Membrane Permeable-Phenotype (%) [6]: 2% and 1%
- Population Mitochondria Different-Phenotype (%) [6]: 32% and 21%
- Population Mitotic Cells (%) [6]: 66% and 76%
- Population Normal (%) [6]: 95%
- Population Pyknosed Nuclei (%) [6]: 7%
- Population Tubulin-Different-Phenotype (%) [6]: 17% and 11%
- Total Cell Count [6]: 693 and 778
